Measurements of several laboratories.
Protocols differ between the studies behind these lines.
Read-out: enzyme activity
Mode: inhibitor
BMP2K: BMP-2-inducible protein kinase (BMP2K, Homo sapiens, UniProt Q9NSY1)
COQ8B: Atypical kinase COQ8B, mitochondrial (COQ8B, Homo sapiens, UniProt Q96D53)
murC: UDP-N-acetylmuramate--L-alanine ligase (murC, Escherichia coli K-12, UniProt P17952)
ACVR2B: Activin receptor type-2B (ACVR2B, Homo sapiens, UniProt Q13705)

| Structure (SMILES) | target | assay | setting | remaining activity [%] |
| --- | --- | --- | --- | --- |
| Cc1nn(CC(F)(F)F)cc1Nc1nccc(NCCc2cnc[nH]2)n1 | BMP2K | radiometric | 1 µM | 104 |
| COc1cc(Cl)c(C(=O)N[C@@H](CN[C@H]2CC[C@@H](N)CC2)Cc2ccc(C#N)cc2)cc1-c1ccc(CN[C@H](C)c2ccc(C)cc2)o1 | MAPK/MAK/MRK overlapping kinase (MOK, Homo sapiens, UniProt Q9UQ07) |  | 1 µM | 102 |
| Cc1ccc(C(=O)Nc2ccc(CN3CCN(C)CC3)c(C(F)(F)F)c2)cc1C#Cc1cnc2cccnn12 | COQ8B |  | 23.5 nM | 89 |
| Brc1cnc(Nc2cccc(CN3CCOCC3)c2)nc1NCCc1c[nH]cn1 | BMP2K | radiometric | 1 µM | 1 |
| CCCOc1ccc(OC)c(F)c1C(=O)c1ccc(C(=O)N[C@@H]2CNC[C@H]2NC(=O)c2ccc3[nH]ncc3c2)cc1 | Rho-associated protein kinase 2 (ROCK2, Homo sapiens, UniProt O75116) |  | 50 nM | 38 |
| O=C(NCCCNc1nc(Nc2cccc(CN3CCOCC3)c2)ncc1C1CC1)C1CCC1 | BMP2K | radiometric | 1 µM | 3 |
| O=[N+]([O-])c1cccc(COc2cccc(C=NNS(=O)(=O)c3ccc4ccccc4c3)c2)c1 | murC | absorbance | 50 µM | 58 |
| Cc1nn(CC(F)(F)F)cc1Nc1nccc(NCc2ccc(S(N)(=O)=O)cc2)n1 | BMP2K | radiometric | 1 µM | 86 |
| O=[N+]([O-])c1ccc(S(=O)(=O)Oc2ccccc2C=NNS(=O)(=O)c2ccc3ccccc3c2)cc1 | murC | absorbance | 100 µM | 75 |
| Nc1ncnc2occ(-c3ccc(NC(=O)Nc4cc(C(F)(F)F)ccc4F)cc3)c12 | COQ8B |  | 20 µM | 24 |
| O=C(Nc1ccc(C=NNS(=O)(=O)c2ccc3ccccc3c2)cc1)c1cc([N+](=O)[O-])cc([N+](=O)[O-])c1 | murC | absorbance | 100 µM | 72 |
| NS(=O)(=O)c1ccc(CNc2nc(Nc3cccc(CN4CCOCC4)c3)ncc2C2CC2)cc1 | BMP2K | radiometric | 1 µM | 68 |
| O=[N+]([O-])c1ccccc1S(=O)(=O)Oc1ccccc1C=NNS(=O)(=O)c1ccc2ccccc2c1 | murC | absorbance | 50 µM | 55 |
| CC(C)(C)c1nc2c(s1)c1nc(N)ncc1c1ccc(NS(=O)(=O)c3c(F)cccc3F)c(F)c12 | ACVR2B | radiometric | 1 µM | 88 |
| O=[N+]([O-])c1cccc(S(=O)(=O)Oc2ccccc2C=NNS(=O)(=O)c2ccc3ccccc3c2)c1 | murC | absorbance | 50 µM | 65 |
| Cc1nn(CC(F)(F)F)cc1Nc1nccc(NCCCNC(=O)C2CCC2)n1 | BMP2K | radiometric | 1 µM | 101 |
| O=C(Nc1ccccc1C=NNS(=O)(=O)c1ccc2ccccc2c1)c1cc([N+](=O)[O-])cc([N+](=O)[O-])c1 | murC | absorbance | 100 µM | 51 |
| CC(C)(C)c1nc(-c2cccc(NS(=O)(=O)c3c(F)cccc3F)c2F)c(-c2ccnc(N)n2)s1 | ACVR2B | radiometric | 1 µM | 46 |
